The target in one assay is T1, Low molecular weight protein-tyrosine phosphatase A (Mycobacterium tuberculosis) (UniProt P9WIA1).
T1 sequence (whole entry): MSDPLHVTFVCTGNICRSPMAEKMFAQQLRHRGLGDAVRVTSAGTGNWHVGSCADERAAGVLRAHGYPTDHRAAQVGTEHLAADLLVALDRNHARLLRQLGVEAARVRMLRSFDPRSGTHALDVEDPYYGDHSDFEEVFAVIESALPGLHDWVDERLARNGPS
The experiment in a line: Inhibition of Mycobacterium tuberculosis recombinant protein tyrosine phosphatase assessed as enzyme activity at 25 uM. On the set-up: scale not given: the % may be the effect or the level left. An outline of the steps: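 His-tagged recombinant M. tuberculosis PtpA expressed from pET28a. Compound diluted in 25 mM bis-Tris–HCl pH 8.0, 20 mM imidazole pH 7.0, 40 mM DTT and 40 mM pNPP substrate; enzyme added to start. Incubated 20 min at 37 °C, absorbance at 410 nm read every 2 min. Controls: no enzyme; enzyme with DMSO. Percent activity averaged from two experiments in triplicate.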
Turning to `COc1cc(O)c(C(=O)/C=C/c2cccc3ccccc23)c(OC)c1`, the Activity was determined as 84.4%. With `COC1C=C(C(=O)/C=C/c2ccc3ccccc3c2)C=CC1O` (centres undefined), the Activity was determined as 61%. Take `O=C(/C=C/c1ccc2c(c1)OCO2)c1ccccc1`: the Activity was found to be 103%. As for `COc1cc(O)c(C(=O)/C=C/c2cccc(Cl)c2)c(OC)c1`, the Activity was 87%. Take `COc1ccc(OC)c(C(=O)/C=C/c2cccc3ccccc23)c1`: the Activity came to 54%.

For `COc1cc(OC)c(C(=O)/C=C/c2cccc(Cl)c2)c(OC)c1`, the Activity was 98%.

As for `O=C(/C=C/c1ccc2ccccc2c1)c1cccc([N+](=O)[O-])c1`, the Activity came to 84%. The same measure, in the same setting: the value for `COc1ccc(OC)c(C(=O)/C=C/c2ccc3ccccc3c2)c1` was 42.5%; that for `O=C(/C=C/c1ccc2c(c1)OCO2)c1ccc(Br)cc1` was 86%; that for `O=C(/C=C/c1ccc2c(c1)OCO2)c1ccc([N+](=O)[O-])cc1` was 80.5%. For `O=C(/C=C/c1cccc2ccccc12)c1ccccc1O`, the Activity worked out at 24%. On to `COc1cc(C(=O)/C=C/c2ccc3c(c2)OCO3)ccc1O`, for which the Activity was 80%.

Consider `COc1cc(C(=O)/C=C/c2ccc3ccccc3c2)cc(OC)c1OC`, for which the Activity was determined as 109%. Consider `O=C(/C=C/c1ccc2ccccc2c1)c1ccc([N+](=O)[O-])cc1`, for which the Activity was determined as 89%. Consider `COc1ccc(C(=O)/C=C/c2cccc3ccccc23)cc1`, for which the Activity worked out at 82.4%. The same measure, in the same setting: the value for `COc1cc(OC)c(C(=O)/C=C/c2cccc([N+](=O)[O-])c2)c(OC)c1` was 100%. Take `COc1ccc(C(=O)/C=C/c2cccc3ccccc23)c(OC)c1`: the Activity is 80%. As for `COc1cc(C(=O)/C=C/c2cccc3ccccc23)cc(OC)c1OC`, the Activity came to 102%. `COc1cc(C(=O)/C=C/c2ccc3c(c2)OCO3)cc(OC)c1OC`: the Activity is 82.4%.

Regarding `O=C(/C=C/c1cccc2ccccc12)c1cccc([N+](=O)[O-])c1`, the Activity is 88%. Take `O=C(/C=C/c1cccc2ccccc12)c1ccc(Br)cc1`: the Activity was 75%. Turning to `COc1cc(OC)c(C(=O)/C=C/c2ccc3ccccc3c2)c(OC)c1`, the Activity is 104%. Same read-out and setting: the value for `O=C(/C=C/c1ccc2ccccc2c1)c1ccc(Br)cc1` was 89.2%; that for `COc1ccc(C(=O)/C=C/c2ccc3c(c2)OCO3)cc1` was 94%; that for `O=C(/C=C/c1cccc2ccccc12)c1ccc([N+](=O)[O-])cc1` was 82%. In the case of `COc1cc(OC)c(C(=O)/C=C/c2ccc(Cl)c(Cl)c2)c(OC)c1`, the Activity worked out at 99%. Regarding `COc1ccc(OC)c(C(=O)/C=C/c2ccc3c(c2)OCO3)c1`, the Activity worked out at 91.3%.

For the compound `O=C(/C=C/c1ccc2c(c1)OCO2)c1cccc([N+](=O)[O-])c1`, the Activity was found to be 74%. Turning to `COc1cc(O)c(C(=O)/C=C/c2cccc([N+](=O)[O-])c2)c(OC)c1`, the Activity was determined as 92%.

Take `O=C(/C=C/c1ccc2c(c1)OCO2)c1ccccc1O`: the Activity was 103%. The same measure, in the same setting: the value for `O=C(/C=C/c1cccc2ccccc12)c1cccc(O)c1` was 79.5%; that for `O=C(/C=C/c1cccc2ccccc12)c1ccccc1` was 62.7%; that for `O=C(/C=C/c1ccc2ccccc2c1)c1ccccc1O` was 74.6%. On the same count and under the same terms, the value for `COc1ccc(C(=O)/C=C/c2ccc3c(c2)OCO3)cc1OC` was 99%; that for `COc1ccc(C(=O)/C=C/c2ccc3ccccc3c2)cc1OC` was 31.5%.

A further assay has as its target T2, Low molecular weight protein-tyrosine phosphatase A (Mycobacterium tuberculosis, UniProt P9WIA1).
T2 sequence (P9WIA1 whole entry): T1 sequence (whole entry)
The experiment in a line: Inhibition of Mycobacterium tuberculosis recombinant protein tyrosine phosphatase.
What is called IC50 is the concentration that gives 50% inhibition. As for `COc1ccc(OC)c(C(=O)/C=C/c2cccc3ccccc23)c1`, the half-inhibitory concentration (IC50) is 39.5 µM. For `COc1ccc(OC)c(C(=O)/C=C/c2ccc3ccccc3c2)c1`, the concentration for half-maximal inhibition (IC50) came to 8.4 µM.

Regarding `O=C(/C=C/c1cccc2ccccc12)c1ccccc1O`, the 50% inhibitory concentration (IC50) amounted to 50.7 µM. For the compound `COc1ccc(C(=O)/C=C/c2ccc3ccccc3c2)cc1OC`, the half-maximal inhibitory concentration (IC50) came out at 23.1 µM.
